Compound activity from PubChem BioAssay.
Cneo AK release: causes C. neoformans cell lysis; adenylate kinase release luminescence, 4 h; normalised: neutral wells 0, clomiphene wells 100; lysis activity, % at 15 µM; actives 0.2% (n = 360,000);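 active means mean lysis activity across replicates of at least 80%, whatever share of replicates individually reach that level; inactive means mean lysis activity below 80%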
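Assay system: Cryptococcus neoformans yeast cells / Dosing: single-point compound dose / Timing: 4 h at 37 °C static, read 1 h later / Measured by: luminescence of released adenylate kinase using an AK detection reagent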
Ecoli rRNA inh: inhibitors of bacterial rRNA selective over humanized ribosomes. GFP signal change (wild-type ribosome), % (no concentration beside the values). E. coli WT GFP vs humanized-ribosome RFP mutants, fluorescence, 24 h; active compounds read low; DMSO median 0, no signal -100. actives 1.6% (n = 350,000);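 active means significant combined selectivity score with lowered wild-type GFP, culture density cut under 30%, mutant RFP and density less affected; inactive means any of these conditions unmet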
HIV Env fusion: inhibitors of HIV Env-mediated cell fusion; HeLa-JRFL Env/CEM21 cell fusion, luciferase; inhibition, % at 12.3 µM; actives 1.1% (n = 360,000);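 active means mean replicate inhibition score of at least 50 and every replicate individually at or above 50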;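 further: 0% = plate neutral controls and 100% = maraviroc near 300 nM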
miR122 inh: miR-122 inhibition in Huh7 cells; Huh7 miR-122 Renilla luciferase sensor, 48 h; neutral wells = 0, positive control = 100; AID 602342; actives 0.3% (n = 340,000); activation (reporter increase), % at 12.5 µM;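 active means mean replicate activation score at least 90 and every replicate individually at or above 90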;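 further: higher luciferase means less miR-122 activity so hits act as miR-122 inhibitors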
GSIS activator: GLuc luminescence reporter in INS-1E cells, primary screen for activators of glucose-dependent secretion of insulin | actives 0.61% (n = 370,000) | AID 743287 | activation, % at 16.6 µM | INS-1E GLuc reporter insulin secretion, 2-3 h;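 active means lowest replicate activation of at least 40%, so every replicate reaches that level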;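 further: 0% = median of neutral control wells and 100% = median of IBMX positive control wells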
CFTR F508del cor: correctors of CFTR F508del function in bronchial epithelial cells | activity (quench increase), % at 7.58 µM | AID 720511 | actives 0.36% (n = 350,000) | CFBE cells, YFP halide quenching; stimulated with forskolin plus potentiator P3; % fluorescence drop versus neutral controls;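 active means mean added fluorescence quench of at least 8% versus neutral control, with both replicates also reaching 8%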;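 further: cells transiently co-express mutant CFTR-F508del with the halide-sensitive YFP; corrector assay measuring rescue of mutant channel to the surface after 24 h compound exposure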
Starred values were filed as active, the others as inactive; / = no result given; [ ] = another dose, or the depositor's remark. The list is not random: actives were taken first. Their share in the collection is about 3.1%.

SMILES	Cneo AK release	Ecoli rRNA inh	HIV Env fusion	miR122 inh	GSIS activator	CFTR F508del cor
O=C(C[C@H]1CC[C@H]2[C@@H](COC[C@@H](O)CN2Cc2cc(F)ccc2F)O1)NCc1ccc(Oc2ccccc2)cc1	-1	-20	/	-5[16.7 µM]	-14	4
CCCNC(=O)Cn1sc2nc(C)cc(C)c2c1=O	/	21	13	/	94*	-12
Cc1cc(C)nc(OC(C(=O)O)C(OCCC(C)C)(c2ccccc2)c2ccccc2)n1 (centres undefined)	0	20	28	-1	-15	0
O=C(c1cc(-c2ccccc2)nc2ccccc12)N1CCCC1	1	-1	-2	-4	44*	3
Cc1c(C2Nc3ccccc3C2C)[nH]c2ccccc12 (centres undefined)	/	-59	-121	/	8	10*
O=C(Nc1ccc(Br)cc1)C1CC(c2c(F)cccc2Cl)=NO1 (centres undefined)	-1	-3	-11	14	0	-2
COc1cccc(C(=O)Nc2ccc3nc4n(c(=O)c3c2)CCCC4)c1	1	-4	-3	-10	3	-1
C[C@@H]1CCCCO[C@@H](CN(C)C(=O)c2ccncc2)[C@@H](C)CN([C@H](C)CO)C(=O)c2cc(NS(=O)(=O)c3cn(C)cn3)ccc2O1	-1	4	-10[16.7 µM]	5[16.7 µM]	25	-3
CN(C)S(=O)(=O)c1cc(NC(=O)CNCc2ccccc2)ccc1Cl	0	2	-9	6	12	1
CCCCOc1ccc(N=Nc2ccc(N)nc2N)cn1	-1	-25*	-60	/	-34	0
C[C@@H]1CN([C@H](C)CO)C(=O)c2cc(NC(=O)NC3CCCCC3)ccc2O[C@@H](C)CCCCO[C@@H]1CN(C)CC1CCCCC1	2	4	1[16.7 µM]	-7[16.7 µM]	-14	3
CCOC(=O)c1sc(-c2ccc(Br)cc2)cc1N	-18	-34*	/	-3	-3	-1
CC(=O)Nc1cccc(/C(C)=N/NC(=S)NC(C)C)c1	/	-4	4	/	-4	1
C=CCN(c1ccccc1OC)S(=O)(=O)c1cccc(C(=O)OCC(=O)c2c(N)n(C)c(=O)n(C)c2=O)c1	-1	-19*	34	/	-23	0
C[C@@H]1CN([C@@H](C)CO)C(=O)Cc2cc(NC(=O)CCCCCC(=O)Nc3ccccc3N)ccc2O[C@H]1CN(C)CC1CC1	/	4	/	/	50	1
COc1ccc2c3c([nH]c2c1)[C@H](CO)N(S(C)(=O)=O)CC31CCN(Cc2ccccc2)CC1	/	0	/	/	10	-4
CCc1nc2ccc(C(=O)N3CCN(C(=O)c4ccco4)CC3)cn2c1N(C)C(=O)COc1ccccc1	-3	7	-148	97*	1	-1
COc1ccc(NC2=C(C(C)=O)C(c3ccccc3)C(C(C)=O)C(C)(O)C2)cc1 (centres undefined)	/	-27*	-7	/	-8	-1
Cc1cc(N2CCCC2)c(F)cc1/C=C\[N+](=O)[O-]	/	8	-149	/	5	28*
S=C(NCc1ccccc1)Nc1ccc2cn[nH]c2c1	-6	6	-93	1	40*	-1
O=[N+]([O-])c1ccc(Cl)c2cccnc12	/	13	-9	/	26	-2
NC(=O)CSCc1c(Cl)cccc1Cl	-5	8	/	-1	48	2
O=C(O)Cc1ccc(C(=O)c2ccc(Cl)cc2)s1	1	/	19	1	/	/
Cc1ccc2c(c1)c(CC(=O)Nc1ccc(C)c(F)c1)c(C(=O)O)n2C	1	-24*	/	0	-7	-2
C[C@@H]1CN([C@H](C)CO)C(=O)c2cccc(NC(=O)C3CCOCC3)c2O[C@H]1CN(C)Cc1ccc2c(c1)OCO2	-2	-5	8[16.7 µM]	0[16.7 µM]	19	-2
SMILES	Cneo AK release	Ecoli rRNA inh	HIV Env fusion	miR122 inh	GSIS activator	CFTR F508del cor
Cc1ccc(C)c(S(=O)(=O)Nc2cc3c4c(c2)CC(=O)N4CCC3)c1	-1	-8	-27	163*	16	-7
O=S(=O)(NCc1ccco1)c1ccc2ccccc2c1	1	-3	1	95*	6	0
CNC[C@@H]1OCCCC[C@@H](C)Oc2ccc(NS(=O)(=O)c3c(C)noc3C)cc2C(=O)N([C@@H](C)CO)C[C@H]1C	-13	/	-7[16.7 µM]	0[16.7 µM]	/	-2
CC(/C=C/c1ccco1)=N/NC(=O)CNc1ccccc1C	/	2	19	/	-8	-2
C[C@@H]1CN([C@H](C)CO)C(=O)CCCn2nncc2CO[C@H]1CN(C)C(=O)Nc1ccc(C(F)(F)F)cc1	4	-54	15[16.7 µM]	-3[16.7 µM]	-16	-3
Cc1cc(C(=O)Nc2ccc3c(c2)C(=O)N(C)[C@H]2CC[C@@H](CC(=O)NCc4ccc(-c5ccccc5)cc4)O[C@H]2CO3)no1	-5	-8	4[16.7 µM]	/	-18	/
O=[N+]([O-])c1ccc(O)c(C2=NNC(c3ccccc3F)C2)c1 (centres undefined)	1	-54*	33	13	-4	3
COc1cccc(C(=O)N[C@H](C(=O)N2CCC[C@H]2C(=O)NCCc2ccccc2Cl)c2ccccc2)c1	/	-34*	-2	/	/	-4
COc1ccc(-c2cn[nH]c2-c2ccc(OCc3ccc([N+](=O)[O-])cc3)cc2O)cc1	/	1	73*	/	12	/
Cc1cccc(NS(=O)(=O)c2cccc(C(=O)N3CCCCCC3)c2)c1	-3	-6	/	72	23	0
O=C(Nc1ccccc1Cl)N1CCCN(c2nc(-c3ccccc3)ns2)CC1	0	-32	39	-14	-37	0
C[C@H](O)C#Cc1ccc([C@H]2[C@H](CO)N3CCCCN(CC4CCOCC4)C[C@@H]23)cc1	98*	7	/	-3[16.7 µM]	7	1
CO[C@@H]1CN(C)C(=O)c2ccc(NS(=O)(=O)c3ccc(Oc4ccccc4)cc3)cc2OC[C@@H](C)NC[C@@H]1C	/	-1	56*[16.7 µM]	/	-1	-1
COc1ccc(C2C(C(=O)c3ccccc3)N3c4ccccc4C=CC3C2[N+](=O)[O-])cc1 (centres undefined)	/	-18	10	/	4	23*
O=C(O)CSc1cccc[n+]1[O-]	0	/	-69	-25	/	/
COCCCn1c(SCCc2ccccc2)nc2cc(OC)c(OC)cc2c1=N	2	-41*	-6	-2	7	-2
Cc1ccc(NC(=O)CNC(=O)c2ccco2)nc1	-1	17	-84	/	2	0
